Two compounds from ChEMBL document CHEMBL3877254, “Tetracyclic indolines as a novel class of β-lactam-selective resistance-modifying agent for MRSA” (Eur J Med Chem, 2017) can be followed below.

Values after ≈ are worked out from the molar mass of the structure shown. Bounds are passed on as bounds.

For orientation: GI50 means the concentration that inhibits growth by half.

Data set [1] has as its system Staphylococcus aureus. Briefly: Potentiation of oxacillin-induced antibacterial activity against methicillin-resistant Staphylococcus aureus ATCC BAA-44 assessed as fold reduction in oxacillin MIC at 20 uM after 18 hrs by broth microdilution method. The class given is functional. In general terms: In broth dilution the organism is exposed to a series of concentrations in liquid medium.

Data set [2] is described as follows: Cytotoxicity against human HeLa cells after 24 hrs by CellTiter-Glo luminescent cell viability assay. The format is toxicity, cell-based. The method, boiled down: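 HeLa cells seeded at 20 000 cells/well in DMEM with 10% FCS and 1% penicillin/streptomycin, grown 16 h at 37 °C in 5% CO2. Medium then replaced and compounds added in DMSO (1 μL per 100 μL), final 0.5–32 μg/mL, triplicate. After 24 h at 37 °C, plates equilibrated to room temperature and CellTiter-Glo luminescence read.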

The subject of data set [3] is Staphylococcus aureus. Briefly: Potentiation of erythromycin-induced antibacterial activity against methicillin-resistant Staphylococcus aureus ATCC BAA-44 assessed as fold reduction in erythromycin MIC at 20 uM after 18 hrs by broth microdilution method. The class given is functional.
The subject of data set [4] is Staphylococcus aureus. Briefly: Potentiation of ciprofloxacin-induced antibacterial activity against methicillin-resistant Staphylococcus aureus ATCC BAA-44 assessed as fold reduction in ciprofloxacin MIC at 20 uM after 18 hrs by broth microdilution method. The format is functional.
Data set [5] concerns Staphylococcus aureus. Briefly: Potentiation of cefazolin-induced antibacterial activity against methicillin-resistant Staphylococcus aureus ATCC BAA-44 assessed as compound concentration required in combination with cefazolin to return MRSA sensitive concentration below 8 ug/ml after overnight incubation. The format is functional. The method, boiled down: (§1)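 Antibiotic held at fixed final level in MHB (amoxicillin/clavulanic acid 4/2 μg/mL; cefazolin 8 μg/mL); test compound (10 mg/mL DMSO stock) 2-fold serially diluted from 64 μg/mL top; final inoculum OD600 0.001; overnight at 37 °C with shaking; MRC = lowest compound concentration with no visible growth.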

Data set [6] concerns Staphylococcus aureus. Briefly: Potentiation of amoxicillin/clavulanic acid-induced antibacterial activity against methicillin-resistant Staphylococcus aureus NRS100 assessed as compound concentration required in combination with amoxicillin/clavulanic acid to return MRSA sensitive concentration below 4 ug/ml after overnight incubation. The format is functional. The method, boiled down:
as §1

In data set [7] the test system is Staphylococcus aureus. Briefly: Potentiation of methicillin-induced antibacterial activity against methicillin-resistant Staphylococcus aureus ATCC BAA-44 assessed as fold reduction in methicillin MIC at 20 uM after 18 hrs by broth microdilution method. The format is functional.
Data set [8] has as its system Staphylococcus aureus. Briefly: Potentiation of cefazolin-induced antibacterial activity against methicillin-resistant Staphylococcus aureus ATCC BAA-44 assessed as fold reduction in cefazolin MIC at 20 uM after 18 hrs by broth microdilution method. The class given is functional.
Data set [9] has as its system Staphylococcus aureus. Briefly: Potentiation of daptomycin-induced antibacterial activity against methicillin-resistant Staphylococcus aureus ATCC BAA-44 assessed as fold reduction in daptomycin MIC at 20 uM after 18 hrs by broth microdilution method. The class given is functional.
Data set [10] relates to Staphylococcus aureus. Briefly: Potentiation of streptomycin-induced antibacterial activity against methicillin-resistant Staphylococcus aureus ATCC BAA-44 assessed as fold reduction in streptomycin MIC at 20 uM after 18 hrs by broth microdilution method. The format is functional.
The test system of data set [11] is Staphylococcus aureus. Briefly: Potentiation of amoxicillin/clavulanic acid-induced antibacterial activity against methicillin-resistant Staphylococcus aureus ATCC BAA-44 assessed as fold reduction in amoxicillin/clavulanic acid MIC at 20 uM after 18 hrs by broth microdilution method. The format is functional.
Data set [12] concerns Staphylococcus aureus. Briefly: Potentiation of meropenem-induced antibacterial activity against methicillin-resistant Staphylococcus aureus ATCC BAA-44 assessed as fold reduction in meropenem MIC at 20 uM after 18 hrs by broth microdilution method. The class given is functional.
Data set [13] deals with Staphylococcus aureus. Briefly: Potentiation of tetracycline-induced antibacterial activity against methicillin-resistant Staphylococcus aureus ATCC BAA-44 assessed as fold reduction in tetracycline MIC at 20 uM after 18 hrs by broth microdilution method. The format is functional.
The subject of data set [14] is Staphylococcus aureus. Briefly: Antibacterial activity against methicillin-resistant Staphylococcus aureus NRS100 after 18 hrs by broth microdilution method.
The test system of data set [15] is Staphylococcus aureus. Briefly: Potentiation of gentamycin-induced antibacterial activity against methicillin-resistant Staphylococcus aureus ATCC BAA-44 assessed as fold reduction in gentamycin MIC at 20 uM after 18 hrs by broth microdilution method. The format is functional.
Data set [16] deals with Staphylococcus aureus. Briefly: Potentiation of clindamycin-induced antibacterial activity against methicillin-resistant Staphylococcus aureus ATCC BAA-44 assessed as fold reduction in ciprofloxacin MIC at 20 uM after 18 hrs by broth microdilution method. The class given is functional.
The test system of data set [17] is Staphylococcus aureus. Briefly: Potentiation of amoxicillin/clavulanic acid-induced antibacterial activity against methicillin-resistant Staphylococcus aureus ATCC BAA-44 assessed as fractional inhibitory concentration by checkerboard assay. The class given is functional. The method, boiled down: (§2)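 Checkerboard in MRSA; FICI = FICA + FICB, each FIC being the combination concentration (MRC) divided by that agent's MIC alone; FICI <0.5 taken as synergy.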

Data set [18] has as its system Staphylococcus aureus. Briefly: Potentiation of amoxicillin/clavulanic acid-induced antibacterial activity against methicillin-resistant Staphylococcus aureus NRS-46070 assessed as compound concentration required in combination with amoxicillin/clavulanic acid to return MRSA sensitive concentration below 4 ug/ml after overnight incubation. The class given is functional. The method, boiled down: as §1

Data set [19] has as its system Staphylococcus aureus. Briefly: Potentiation of amoxicillin/clavulanic acid-induced antibacterial activity against methicillin-resistant Staphylococcus aureus NRS-46231 assessed as compound concentration required in combination with amoxicillin/clavulanic acid to return MRSA sensitive concentration below 4 ug/ml after overnight incubation. The format is functional. The method, boiled down: as §1

Data set [20] has as its system Staphylococcus aureus. Briefly: Potentiation of amoxicillin/clavulanic acid-induced antibacterial activity against methicillin-resistant Staphylococcus aureus NRS-45898 assessed as compound concentration required in combination with amoxicillin/clavulanic acid to return MRSA sensitive concentration below 4 ug/ml after overnight incubation. The class given is functional. The method, boiled down: as §1

In data set [21] the test system is Staphylococcus aureus. Briefly: Antibacterial activity against methicillin-resistant Staphylococcus aureus NRS-45898 after 18 hrs by broth microdilution method.
For data set [22], the system named is Staphylococcus aureus. Briefly: Antibacterial activity against methicillin-resistant Staphylococcus aureus NRS-46231 after 18 hrs by broth microdilution method.
Data set [23] has as its system Staphylococcus aureus. Briefly: Potentiation of cefazolin-induced antibacterial activity against methicillin-resistant Staphylococcus aureus ATCC BAA-44 assessed as fractional inhibitory concentration by checkerboard assay. The class given is functional. The method, boiled down:
as §2

For data set [24], the system named is Staphylococcus aureus. Briefly: Antibacterial activity against methicillin-resistant Staphylococcus aureus NRS-46070 after 18 hrs by broth microdilution method.

In the case of `C=C1CCCC[C@@]23N(C(=O)OC)CC[C@@]12c1c(C)cc(C)cc1N3C`, the “fold change (FC)” value with Staphylococcus aureus [1] came out at 8; in the data set on Staphylococcus aureus [3] it was 1; in the data set with Staphylococcus aureus [4] it was 2; in the data set on Staphylococcus aureus [7], 16; in the data set on Staphylococcus aureus [8] it was 16; in the data set with Staphylococcus aureus [9] it was 1. The “fold change (FC)” value in the data set with Staphylococcus aureus [10] turned out to be 1; with Staphylococcus aureus [11], 8; in the data set with Staphylococcus aureus [12], 16; in the data set with Staphylococcus aureus [13], 2; with Staphylococcus aureus [15], 1; in the data set with Staphylococcus aureus [16], 1. Moreover, the GI50 at 24 h in data set [2] turned out to be 20 µg/mL (≈ 58.7 µM). Also, the MRC with Staphylococcus aureus [5] and in the data set on Staphylococcus aureus [6] was 16 µg/mL throughout. The MIC in the data set with Staphylococcus aureus [14] is above 64 µg/mL.
Regarding `C=C1CCCC[C@@]23N(C(=O)OCC)CC[C@@]12c1c(C)cc(C)cc1N3C`, the “fractional inhibitory concentration index (FICI)” value with Staphylococcus aureus [17] is on record as 0.127; with Staphylococcus aureus [23], 0.078. This compound also returned a GI50 at 24 h in [2] of 61 µg/mL (≈ 172 µM). For the same compound, the MRC in the data set on Staphylococcus aureus [18], in the data set with Staphylococcus aureus [19], with Staphylococcus aureus [5], with Staphylococcus aureus [6] and in the data set on Staphylococcus aureus [20] was 2 µg/mL in each case. Further, the MIC against Staphylococcus aureus [21], in the data set on Staphylococcus aureus [22], against Staphylococcus aureus [14] and in the data set on Staphylococcus aureus [24] was above 64 µg/mL in each case.
